Measured values published in paper PMC10442107 (Hepatology (Baltimore, Md.), 2023).
Read-outs that look alike come from different tables or passages of the source.

Tests used:
ileal ASBT = biological target: T1, ileal ASBT (Mus musculus, UniProt P70172); assay: Pharmacodynamic study in normal wild-type C57BL/6N mice; format: in vivo
T1 sequence (P70172 1-348): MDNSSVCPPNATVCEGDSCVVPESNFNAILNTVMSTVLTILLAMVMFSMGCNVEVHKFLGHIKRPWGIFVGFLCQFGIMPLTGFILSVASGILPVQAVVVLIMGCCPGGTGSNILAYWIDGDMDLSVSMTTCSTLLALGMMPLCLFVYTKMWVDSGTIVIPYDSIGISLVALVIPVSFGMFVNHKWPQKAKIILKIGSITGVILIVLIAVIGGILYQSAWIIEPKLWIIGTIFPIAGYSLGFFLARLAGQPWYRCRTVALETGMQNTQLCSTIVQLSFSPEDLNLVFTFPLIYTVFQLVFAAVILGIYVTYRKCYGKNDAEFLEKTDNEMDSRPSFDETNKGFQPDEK
How it was run: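 Adult C57BL/6N mice (13–14 weeks) were gavaged daily for 8 days with the test compound at 3 or 10 mg/kg/d or with vehicle (0.5% CMC + 0.1% Tween 80). Feces were collected between days 6 and 7 and urine 2 h after the day-8 terminal dose. Total bile acids were measured with commercial kits and compared with vehicle by 1-way ANOVA with Dunnett post hoc test.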

BDL mice = assay: Bile duct ligation; format: in vivo, mouse; details: 3 mg/kg/d
How it was run: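 Male mice on a C57BL/6J background, age-matched, underwent bile duct ligation. Oral gavage dosing started 3 days after surgery and continued once daily for 11 days, with the comparator ASBT inhibitor at 3 mg/kg. Blood for serum biochemistry was taken by cardiac puncture at sacrifice. RNAseq was run on RNA from terminal liver samples (15 mg fresh tissue).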

[1] = Oral pharmacokinetic profile of A3907 and A3309 in BDL mice; format: in vivo, mouse
How it was run: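 Adult male C57BL/6 mice with bile duct ligation received the test compound or a gut-restricted ASBT inhibitor by mouth at 3 or 10 mg/kg once daily for 7 days. Plasma exposure was profiled and set against normal wild-type mice dosed under the same conditions.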

[2] = compared with levels in BDL mice of the current study; cited from earlier work
Mdr2 −/− mice = details: cited from earlier work
[3] = pediatric, cited from earlier work
[4] = 11 days, A3907 vs A3309 comparison
[5] = progressive familial intrahepatic cholestasis

CCCCC1(CCCC)CN(c2ccccc2)c2cc(SC)c(OCC(=O)N[C@@H](C(=O)NCC(=O)O)c3ccccc3)cc2S(=O)(=O)C1 [A3309]
urine BA levels (ileal ASBT; normal mice, oral 3 and 10 mg/kg/d, 2 hours after dose on day 8): did not change
fecal BA levels (ileal ASBT; normal nonfasted mice, oral 3 and 10 mg/kg/d once daily for 7 days, vs vehicle): significant elevation of fecal BA levels
serum and biliary BAs levels (BDL mice; [4]): attenuated BA levels in a nonsignificant fashion
urinary BA excretion (BDL mice; [4]): induced urinary BA excretion to some extent
number of dysregulated hepatic genes normalized (BDL mice; liver RNAseq, of 5790 DEGs vs sham): 15
serum levels compared with A3907 ([1]; BDL mice, 3 or 10 mg/kg oral daily): significantly lower than A3907
plasma exposure in BDL mice relative to normal WT mice ([1]; same experimental conditions, WT data not shown): ~ 6 fold
systemic exposure in humans at the therapeutically relevant dose [2]: several-fold lower than levels demonstrating signs of efficacy in BDL mice

CCCCC1(CCCC)CN(c2ccccc2)c2cc(SC)c(OCC(=O)N[C@@H](C(=O)N[C@@H](CC)C(=O)O)c3ccc(O)cc3)cc2S(=O)(=O)N1 [A4250, odevixibat]
BA levels in serum and bile (Mdr2 −/− mice): reduced
cholestatic liver disease (Mdr2 −/− mice): improved
BA load [3, 5]: reduced
pruritus [3, 5]: decreased

CCCCC1(CCCC)CS(=O)(=O)c2ccc(N(C)C)cc2[C@@H](c2ccc(OCCCC[N+]34CCN(CC3)CC4)cc2)[C@H]1O [SC-435]
BA levels in serum and bile (Mdr2 −/− mice): reduced
cholestatic liver disease (Mdr2 −/− mice): improved

CCCCC1(CCCC)CS(=O)(=O)c2ccc(N(C)C)cc2[C@@H](c2ccc(OCc3ccc(C[N+]45CCN(CC4)CC5)cc3)cc2)[C@H]1O [maralixibat]
BA load ([3]; Alagille syndrome): reduced
pruritus ([3]; Alagille syndrome): decreased
